Published values from different studies.
TRPC3: Short transient receptor potential channel 3 (TRPC3, Homo sapiens, UniProt Q13507)

`C=CC(=O)Nc1ccccc1C(=O)Nc1ccc(C#Cc2ccc(OC)cc2)nn1` has an inhibition of 3% (Fibroblast growth factor receptor 1 (FGFR1, Homo sapiens, UniProt P11362); enzyme activity, inhibitor, radiometric; 1 µM).
`CCOC(=O)c1cnn(-c2ccc(NC(=O)C(Cl)=C(Cl)Cl)cc2)c1C(F)(F)F` has an inhibition of 88.6% (TRPC3; ion current, inhibitor, patch clamp; HEK293; 10 µM).
`COc1cc(-c2cncc3c2CN(C)Cc2cc(N4CCNCC4)ccc2-3)cc(OC)c1OC` gave a remaining activity of 102% (Interferon-induced, double-stranded RNA-activated protein kinase (EIF2AK2, Homo sapiens, UniProt P19525); enzyme activity, inhibitor; 1 µM).
The remaining binding of `C=CC(=O)N1CCC(COCC(=O)N2CCN(c3nc(-c4cnc(N)nc4C(F)F)nc(N4CCOC[C@@H]4C)n3)CC2)CC1` is reported as 46% (Serine/threonine-protein kinase WNK4 (WNK4, Homo sapiens, UniProt Q96J92); binding, competition with immobilised ligand; 1 µM).
For `Cc1cc([C@@H](C)Nc2ccccc2C(=O)O)c2nc(N3CCC(F)(F)CC3)c(C#N)c(=O)n2c1`, the remaining binding was 100% (MAP kinase-interacting serine/threonine-protein kinase 2 (MKNK2, Homo sapiens, UniProt Q9HBH9); binding, competition with immobilised ligand; 10 µM).
For `CCNC(=O)c1cn(-c2ccc(-n3ccc(Cl)c(Cl)c3=O)cc2)nc1C(F)(F)F`, the inhibition was over 90% (TRPC3; ion current, inhibitor, patch clamp; HEK293; 10 µM).
With `CNc1ncc2c(/C=C/C(=O)N3CCC(OC)CC3)nn(Cc3cccc(C(F)(F)F)c3)c2n1` the remaining activity was 90% (Tyrosine-protein kinase Fgr (FGR, Homo sapiens, UniProt P09769); enzyme activity, inhibitor, radiometric; 1 µM).
The inhibition of `CCNC(=O)c1cnn(-c2ccc(-n3ccc(Cl)c(Cl)c3=O)cc2)c1C(F)(F)F` is reported as 95.7% (TRPC3; ion current, inhibitor, patch clamp; HEK293; 10 µM).
`C=CC(=O)N1C[C@@H](n2nc(C#Cc3c(F)cc4c(ncn4C4CC4)c3F)c(C(N)=O)c2NC)C[C@@H]1COC` gave an inhibition of 64.6% (Serine/threonine-protein kinase 10 (STK10, Homo sapiens, UniProt O94804); enzyme activity, inhibitor, mobility shift; 1 µM).
`COc1ccc(CNC(=O)c2cc3c(cc2[N+](=O)[O-])OCO3)cc1` gave an inhibition of over 50% (Myeloperoxidase (MPO, Homo sapiens, UniProt P05164); enzyme activity, inhibitor; 5 µM).
